Source: PubChem BioAssay
In the library only some 1.8% were active in any assay of this set; here they are far more common.
SIAE inh – blocks human sialic acid acetylesterase; Q9HAT2; SIAE FP-Rh probe binding, fluorescence polarization; inhibition, % at 9.66 µM; actives 0.69% (n = 370,000);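 active means inhibition above a cutoff: mean of compounds within the control limits plus 3 SD of those, cut at about 17% in these data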
DDE Tn7 FP inh – disrupts Tn7 cyclic peptide binding to fibrin D-Dimer-E complex; P02675; inhibition, % at 8.3 µM; actives 0.13% (n = 370,000); AID 720508; FP displacement of FITC-Tn7 peptide from fibrin DD(E); 0% = median of compound wells per plate;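 active means inhibition above the mean of compounds falling within the control limits plus 3 SD of them, cut at about 14% in these data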
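Assay system: Human clot-derived fibrin DD(E) complex | Buffer or medium: Tris/NaCl/CaCl2 buffer, pH 7.8 | Repeats: One replicate per compound | Benchmarks: Aha-Tn7 high control | Measure: % inhibition scaled between sample-field median and high-control FP | Schedule: 10 min plus 3 h, room temperature | Signal: Fluorescence polarization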
DDE Tn6 FP inh – disrupts Tn6 cyclic peptide binding to fibrin D-Dimer-E complex; Fibrin DD(E) TRITC-Tn6 fluorescence polarization displacement; inhibition, % at 8.3 µM; actives 0.21% (n = 370,000);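 active means inhibition above a per-campaign cutoff: mean of compounds within control limits plus 3 SD, cut at about 15% in these data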
HTRA1 inh – HTRA1 (human) protease inhibition; Q92743; recombinant HTRA1, FP-rhodamine activity-based probe, fluorescence polarization; inhibition, % at 5.96 µM; actives 0.5% (n = 340,000); AID 504803; in the data active means inhibition above about 36%
TCR-CD3 inh – blocks the human TCR-CD3 interaction | TAMRA-labeled TCR probe fluorescence, biochemical | inhibition, % at 9.4 µM | actives 0.37% (n = 360,000);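 further: recombinant mutant TCR 2C K166C tagged with TAMRA read by polarization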
ABHD4 inh – inhibits mouse alpha/beta hydrolase domain 4. Q8VD66. purified mABHD4, FP-Rh probe fluorescence polarization. inhibition, % at 8.92 µM. actives 0.54% (n = 370,000). AID 720543;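 active means inhibition exceeding the mean over every tested compound plus 3 SD, cut at about 30% in these data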
Target sequence (Q8VD66 whole entry, looked up, the tested form may be a part): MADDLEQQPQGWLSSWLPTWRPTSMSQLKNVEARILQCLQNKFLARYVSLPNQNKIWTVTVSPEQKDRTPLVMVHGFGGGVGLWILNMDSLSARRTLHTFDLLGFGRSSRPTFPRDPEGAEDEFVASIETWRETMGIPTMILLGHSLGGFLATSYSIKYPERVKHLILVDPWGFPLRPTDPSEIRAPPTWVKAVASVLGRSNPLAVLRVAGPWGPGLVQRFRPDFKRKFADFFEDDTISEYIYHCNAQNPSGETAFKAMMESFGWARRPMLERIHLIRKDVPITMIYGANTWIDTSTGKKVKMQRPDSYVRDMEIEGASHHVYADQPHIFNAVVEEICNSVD
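System: mouse ABHD4 enzyme, wild type / Medium: HEPES pH 7.0, NaCl, Pluronic buffer / Reagent: FP-Rh activity-based fluorescent probe / Control set: S159A mutant high control, sample median low control / Detection: fluorescence polarization with parallel and perpendicular emission, 525/598 nm / Schedule: 45 min + 60 min at 25 °C / Compound dosing: 8.92 µM, single dose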
HTRA1 inh conf – confirmation of human HTRA1 inhibitors | recombinant HTRA1, FP-rhodamine activity-based probe, fluorescence polarization | actives 66% (n = 1,600) | AID 540248 | shares compounds with HTRA1 inh | inhibition, % at 5.96 µM;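 active means mean inhibition over three repeats above a set limit taken from the earlier primary screen, cut at about 37% in these data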;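 further: inhibitors block probe binding so polarization drops and inhibition rises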
BSA TAMRA ctr – counter-screen for TCR-CD3 interaction inhibitors: BSA probe; shares compounds with TCR-CD3 inh; inhibition, % at 9.4 µM; actives 10% (n = 1,200); TAMRA-labeled BSA probe fluorescence counterscreen; in the data active means inhibition above about 23%
TCR-CD3 conf – confirmation of human TCR-CD3 interaction inhibitors; TAMRA-labeled TCR probe fluorescence binding assay; actives 48% (n = 1,200); shares compounds with TCR-CD3 inh; inhibition, % at 9.4 µM; AID 652036
Hits are given with their value. Unless noted, no stated cut-off is given here; in the data, active means inhibition above about 19%; inactive means the rest.

For COC(=O)CSc1nnc(-c2ccc(NS(=O)(=O)c3ccc(Cl)s3)cc2)o1 the results were SIAE inh inactive, DDE Tn7 FP inh inactive, DDE Tn6 FP inh inactive and ABHD4 inh inactive.
Screening Cc1ccc(/C=C2\SC(=S)N(CCCC(=O)NNC(=O)c3ccccc3O)C2=O)cc1 returned SIAE inh inactive, DDE Tn7 FP inh inactive, DDE Tn6 FP inh inactive, HTRA1 inh 37, TCR-CD3 inh 33, ABHD4 inh inactive, HTRA1 inh conf 53, BSA TAMRA ctr inactive and TCR-CD3 conf 22.
Screening CCC[C@H]1[C@@H](OC(=O)NCc2cccc(C(F)(F)F)c2)CC[C@@]23CCCN2C(=O)CCC[C@@H]13 returned SIAE inh inactive, DDE Tn7 FP inh inactive, DDE Tn6 FP inh inactive and ABHD4 inh inactive.
COc1ccc(C(=O)NCCC2=CCCCC2)cc1[N+](=O)[O-] was read as SIAE inh inactive, DDE Tn7 FP inh inactive, DDE Tn6 FP inh inactive, HTRA1 inh inactive, TCR-CD3 inh inactive and ABHD4 inh inactive.
For CCCCN1C(=O)N2Cc3ccc(C)cc3C2CS1(=O)=O (configuration not stated) the results were SIAE inh inactive, DDE Tn7 FP inh inactive, DDE Tn6 FP inh inactive and ABHD4 inh inactive.
O=C1OC(Nc2cc(Br)cc3cccnc23)c2ccccc21 (configuration not stated) was read as SIAE inh 34, DDE Tn7 FP inh inactive, DDE Tn6 FP inh inactive, HTRA1 inh 45, TCR-CD3 inh 37, ABHD4 inh 88, HTRA1 inh conf inactive, BSA TAMRA ctr inactive and TCR-CD3 conf inactive.
For N#Cc1cccc(S(=O)(=O)NCC(=O)NCCCc2ccccc2)c1 the results were SIAE inh inactive, DDE Tn7 FP inh inactive, DDE Tn6 FP inh inactive, HTRA1 inh inactive, TCR-CD3 inh inactive and ABHD4 inh inactive.
`CCOC(=O)Cn1cc(CN2CCS(=O)(=O)N(Cc3ccccc3)C(C(=O)OC)C2)nn1` (configuration not stated) gave SIAE inh inactive, DDE Tn7 FP inh inactive, DDE Tn6 FP inh inactive and ABHD4 inh inactive.
`O=C(CCN1C(=O)/C(=C/c2ccccc2Cl)SC1=S)NNC(=O)c1ccccc1O` gave SIAE inh inactive, DDE Tn7 FP inh inactive, DDE Tn6 FP inh inactive, HTRA1 inh 55, TCR-CD3 inh 43, ABHD4 inh inactive, HTRA1 inh conf 70, BSA TAMRA ctr inactive and TCR-CD3 conf 34.
Screening COc1ccc(-c2cc(=O)oc3c(O)c(O)ccc23)cc1 returned SIAE inh inactive, DDE Tn7 FP inh inactive, DDE Tn6 FP inh inactive, HTRA1 inh 73, TCR-CD3 inh 21, ABHD4 inh inactive, HTRA1 inh conf 86, BSA TAMRA ctr inactive and TCR-CD3 conf inactive.
`CN[C@H]1C[C@H]2c3[nH]c4cccc(-c5ccc6c(c5)OCO6)c4c3CCN2C[C@H]1[C@H](C)O` gave SIAE inh inactive, DDE Tn7 FP inh inactive, DDE Tn6 FP inh inactive and ABHD4 inh inactive.
For C/C(=N\NC(=O)c1ccc(-c2ccccc2)cc1)C1C(=O)c2ccccc2C1=O the results were SIAE inh inactive, DDE Tn7 FP inh inactive, DDE Tn6 FP inh inactive, HTRA1 inh 36, TCR-CD3 inh 29, ABHD4 inh inactive, HTRA1 inh conf 58, BSA TAMRA ctr inactive and TCR-CD3 conf 38.
Screening CCN(C(C)=O)c1cnc(C=NNC(N)=S)c2ccccc12 returned SIAE inh inactive, DDE Tn7 FP inh inactive, DDE Tn6 FP inh inactive, HTRA1 inh inactive, TCR-CD3 inh inactive and ABHD4 inh inactive.
For O=C(CSc1nc2ccccc2c(=O)[nH]1)c1ccc(O)c(O)c1 the results were SIAE inh inactive, DDE Tn7 FP inh inactive, DDE Tn6 FP inh inactive, HTRA1 inh 43, TCR-CD3 inh 32, ABHD4 inh 34, HTRA1 inh conf 43, BSA TAMRA ctr inactive and TCR-CD3 conf 34.
Screening Cc1ccc(CNc2ccc3c(c2)ncn3C)cc1 returned SIAE inh inactive, DDE Tn7 FP inh inactive, DDE Tn6 FP inh inactive, HTRA1 inh inactive, TCR-CD3 inh inactive and ABHD4 inh inactive.
Screening Clc1ccc(N=c2ssnc2Cl)cc1 returned SIAE inh inactive, DDE Tn7 FP inh inactive, DDE Tn6 FP inh inactive, HTRA1 inh inactive, TCR-CD3 inh inactive and ABHD4 inh inactive.
For O=C(CSc1nc2ccccc2n1CCc1ccccc1)c1ccc(O)c(O)c1 the results were SIAE inh 20, DDE Tn7 FP inh inactive, DDE Tn6 FP inh inactive, HTRA1 inh 70, TCR-CD3 inh 23, ABHD4 inh inactive, HTRA1 inh conf 66, BSA TAMRA ctr inactive and TCR-CD3 conf 32.
CCOC(=O)C=Nc1c(N)n(C)c(=O)n(C)c1=O was read as SIAE inh inactive, DDE Tn7 FP inh inactive, DDE Tn6 FP inh inactive, HTRA1 inh inactive, TCR-CD3 inh inactive and ABHD4 inh inactive.
For CN(C)c1ccc(S(=O)(=O)N2CCCCC2)cc1NC(=O)C1CSC2(C)CCC(=O)N12 (configuration not stated) the results were SIAE inh inactive, DDE Tn7 FP inh inactive, DDE Tn6 FP inh inactive, HTRA1 inh inactive, TCR-CD3 inh inactive and ABHD4 inh inactive.
O=C(NC(=S)NNC(=O)c1ccccc1O)c1cccnc1 was read as SIAE inh inactive, DDE Tn7 FP inh inactive, DDE Tn6 FP inh inactive, HTRA1 inh 49, TCR-CD3 inh 29, ABHD4 inh inactive, HTRA1 inh conf 63, BSA TAMRA ctr inactive and TCR-CD3 conf 31.
Oc1ccc(/C=N/Nc2ncnc3c2ncn3Cc2ccccc2)cc1O was read as SIAE inh inactive, DDE Tn7 FP inh inactive, DDE Tn6 FP inh inactive, HTRA1 inh 49, TCR-CD3 inh 53, ABHD4 inh inactive, HTRA1 inh conf 50, BSA TAMRA ctr inactive and TCR-CD3 conf 46.
For Cc1cc(SCC(=O)c2ccc(O)c(O)c2)n2nc(C)c(-c3ccccc3)c2n1 the results were SIAE inh inactive, DDE Tn7 FP inh inactive, DDE Tn6 FP inh inactive, HTRA1 inh 56, TCR-CD3 inh 25, ABHD4 inh inactive, HTRA1 inh conf 65, BSA TAMRA ctr inactive and TCR-CD3 conf 48.
For O=C(Cc1nnc(NC(=O)c2ccccc2)s1)N/N=C\c1ccc(O)c(O)c1 the results were SIAE inh inactive, DDE Tn7 FP inh inactive, DDE Tn6 FP inh inactive, HTRA1 inh 43, TCR-CD3 inh 34, ABHD4 inh inactive, HTRA1 inh conf 48, BSA TAMRA ctr inactive and TCR-CD3 conf 33.
